Screening data from PubChem BioAssay.
TNF necrop inh – inhibitors of TNF-alpha induced necroptosis in Jurkat FADD-/- cells. Jurkat FADD-/- TNF necroptosis rescue, ATP luminescence, 24 h; 0 = TNF only, 100 = no-TNF cells. actives 0.068% (n = 220,000). activation (protection from cell death), % at 10 µM. AID 463075;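 active means activation, meaning protection from cell death, of at least 50% relative to plate controls; inactive means activation below 50%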;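 further: necroptosis triggered by 40 ng/mL TNF-alpha added together with compound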
Arbovirus anti – arbovirus infection inhibition; arbovirus infection cell-based antiviral screen; inhibition, % at 10 µM; actives 0.37% (n = 200,000); in the data active means inhibition above about 30%
Pf gametocyte – inhibitors of late stage P. falciparum gametocyte viability | P. falciparum stage V gametocytes, ATP luminescence, 24 h | inhibition, % at 10.9 µM | actives 0.065% (n = 150,000) | AID 743093;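 active means inhibition above the mean plus 3 SD of compounds within the control limits, set per campaign, cut at about 38% in these data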;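 further: 0% = DMSO wells and 100% = medium only without gametocytes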
L929 necroptosis – blocks zVAD induced death of L929 cells | L929 zVAD necroptosis rescue, ATP luminescence, 24 h; with zVAD 60 µM | viability rescue, % at 10 µM | actives 0.38% (n = 220,000) | AID 1377;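 active means activation, scaled between plate controls, above about 75%, limit read from the data; inactive means activation under that limit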;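 further: 0% = zVAD with DMSO and 100% = DMSO alone without zVAD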
Hep lipid drop – hepatic lipid droplet formation modulation | actives 0.4% (n = 240,000) | AML12 mouse hepatocytes, oleate lipid droplets, BODIPY imaging | AID 1656 | inhibition, % at 6.5 µM;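 active means lipid droplet intensity inhibited by at least 50%, with more than 500 cells counted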
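Technique: fluorescence imaging, 20x objective, two fields per well / Assay system: AML12 hepatocytes (mouse) / Measure: % inhibition of lipid droplet signal / Doses: 6.5 µM single-point dosing / Incubation: overnight exposure / Reagent: 100 µM oleic acid challenge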
Lipid drop inh – confirmation of inhibitors of hepatic lipid droplet formation | shares compounds with Hep lipid drop | AML12 mouse hepatocytes, BODIPY lipid droplet imaging; droplets induced with 100 µM oleic acid | inhibition, % at 5.2 µM | actives 65% (n = 870);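 active means inhibition of lipid droplet metric at least 50%, with more than 300 cells in each of four replicates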;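 further: plate controls were DMSO with oleic acid for no effect and 5 µM Triacsin-C for full effect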
AML12 cytotox – toxic to AML12 mouse hepatocytes in counter-screen; DAPI nuclear morphology cytotoxicity imaging; stronger effect = higher value; cells fed 100 µM oleate overnight; shares compounds with Hep lipid drop; actives 3% (n = 870); z-score at 5 µM; in the data active means z-score above about 6.3;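 further: compound exposure lasted overnight at 37 °C before fixation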
AML12 tox ATP – AML12 hepatocyte cytotoxicity, confirmed; shares compounds with Hep lipid drop; AML12 mouse hepatocyte viability, ATP luminescence; cells loaded with 100 µM oleic acid; cytotoxicity, % at 50 µM; 530 tested, under 10 active; AID 463219;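 active means cytotoxicity above 50% in each of four replicates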;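 further: compound exposure lasted overnight at 37 °C before the ATP read; 0% = DMSO-treated cells and 100% = wells with no cells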
Active calls of the source: *; . = not tested or not shown. Shown are actives, neighbours in structure and some others; about 0.91% of the full set was active somewhere.

SMILES	TNF necrop inh	Arbovirus anti	Pf gametocyte	L929 necroptosis	Hep lipid drop	Lipid drop inh	AML12 cytotox	AML12 tox ATP
CCCCc1ccc(N=N/C(C(=O)Nc2cc(OC)c(NC(C)=O)cc2OC)=C(/C)O)cc1	1	12	.	1	96*	0	-0.68	.
COc1ccccc1NC(=O)c1ccc(NC(=O)CN(C)Cc2ccccc2F)cc1	1	2	-4	3	4	.	.	.
O=[N+]([O-])c1ccccc1NCCNc1ncc(C(F)(F)F)cc1Cl	-2	6	0	0	13	.	.	.
O=C1CCCC2=C1C(c1ccncc1)c1c(nc(SCc3ccccc3Cl)[nH]c1=O)N2 (configuration not stated)	-1	7	-24	0	-5	.	.	.
CCCCCC(/C=N/Nc1ccc(S(=O)(=O)N2CCOCC2)cc1[N+](=O)[O-])=C\c1ccccc1	0	-12	-50	0	61*	35	-0.65	.
COc1nc(C)nc2c1ccc1ccccc12	-1	-6	2	0	52*	2	-0.096	.
CCOc1ccccc1Nc1nnc(SCC(=O)Nc2nc(-c3ccc(OC)cc3)cs2)s1	2	9	-5	2	91*	104*	0.27	6
CCOc1ccc(C(=O)NC(=S)Nc2ccc(NC(=O)CC)cc2)cc1[N+](=O)[O-]	1	-5	.	0	-5	.	.	.
O=C(NC1CC1)c1nc(Cn2cc([N+](=O)[O-])cn2)no1	.	.	.	.	-1	.	.	.
CC1CCN(C(=O)c2ccc3c(c2NCCO)C(=O)c2ccccc2C3=O)CC1	-5	-14	7	-1	68*	109*	-0.38	37
Cc1nnc2sc(SCc3ccccc3)nn2c1=O	3	16	.	1	-6	.	.	.
CCOC(=O)c1ccc(S(=O)(=O)Nc2ccc(N3CCOCC3)cc2)cc1	.	.	.	.	86*	79*	-0.094	4
CCCCCCCCn1c(N2CCN(c3cccc(Cl)c3)CC2)nc2c1c(=O)[nH]c(=O)n2C	-4	7	0	1	83*	98*	-1.1	16
C/C(=N\Nc1ccc(S(=O)(=O)Nc2ccccc2)cc1[N+](=O)[O-])c1ccncc1	-4	3	-33	1	-49	.	.	.
CC(C)(C)N1C(=O)c2ccc(C(=O)Nc3ccc(O)cc3)cc2C1=O	.	.	-27	.	7	.	.	.
Cc1cccc(/C=C2\CCC(C3CCCC3)C2=O)c1 (configuration not stated)	2	0	-26	0	2	.	.	.
c1ccc(NCc2ccncc2)cc1	.	.	.	.	55*	4	0.77	.
O=C(Nc1nc(-c2ccc(Cl)cc2)cs1)C1CCCO1 (configuration not stated)	1	22	7	1	-12	.	.	.
CC(=O)N(C)c1ccc(NC(=O)Nc2ccccc2C)cc1	-3	-1	-18	6	14	.	.	.
COc1cc(C2CC(=O)Nc3cc(C)c(C)cc32)cc(OC)c1OC (configuration not stated)	2	-17	12	1	26	.	.	.
CCOC(=O)C1CCN(S(=O)(=O)c2ccc3c(c2)NC(=O)C(C)C(=O)N3)CC1 (configuration not stated)	.	.	.	.	63*	87*	-0.68	8
COc1ccc(C(=O)OC(C)C(=O)NC(C)CCc2ccccc2)cc1[N+](=O)[O-] (configuration not stated)	.	.	.	.	68*	109*	0.035	2
CCC(Sc1nc2ccsc2c(=O)n1-c1ccc(Cl)c(C)c1)C(=O)NCc1ccco1 (configuration not stated)	0	13	0	0	54*	64*	0.076	.
CS(=O)(=O)N(CC(=O)Nc1ccc2c(c1)OCO2)Cc1ccccc1	-2	2	.	0	54*	69	-0.96	7
Cc1cccc(NC(=O)c2cccc(OC(=S)N3CCOCC3)c2)c1	.	.	.	.	84*	104*	0.092	5
SMILES	TNF necrop inh	Arbovirus anti	Pf gametocyte	L929 necroptosis	Hep lipid drop	Lipid drop inh	AML12 cytotox	AML12 tox ATP
COc1ccccc1CNS(=O)(=O)c1ccc2c(c1)CC(C)N2C(=O)C1CC1 (configuration not stated)	.	.	.	.	79*	106*	-1.1	18
CC(C)C(=O)N1CCC(n2nccc2NC(=O)CCOc2ccccc2)CC1	.	.	.	.	-2	.	.	.
CCOc1ccc(CCNC(=O)C2CC=CCC2C(=O)OC(C)C)cc1OCC (configuration not stated)	.	.	.	.	114*	106*	0.38	13
O=C1CN(C(=O)Cn2ncc(Cl)c(Cl)c2=O)c2ccccc2N1	-15	-30	-4	2	126*	0	0.66	.
CCOC(CCNC(=O)c1cn(CCOC)c(=O)c2c1c1ccccc1n2C)OCC	.	.	.	.	-1	.	.	.
CCOc1ccc(CCNC(=O)CCS(=O)(=O)c2ccc(OC)cc2)cc1OCC	0	7	-45	3	84*	97*	-0.44	10
CCCOc1ccccc1C(=O)N(Cc1ccc(C)o1)C1CCS(=O)(=O)C1 (configuration not stated)	.	.	.	.	65*	78*	0.48	-3
CN(C)S(=O)(=O)c1cccc(NC(=O)CC23CC4CC(CC(C4)C2)C3)c1	.	.	.	.	84*	24	-0.17	.
CCc1cc(C(=O)N2CCc3c([nH]c4ccccc34)C2c2ccc(OC)cc2F)no1 (configuration not stated)	-3	7	.	0	69*	81*	0.77	-20
COc1ccc(-c2csc(NC(=O)c3ccc(OCC(=O)N4CCOCC4)c(OC)c3)n2)cc1OC	-2	15	.	3	71*	96*	0.43	25
CC(C)OCCOc1ccc2oc(-c3ccco3)cc(=O)c2c1	.	.	.	.	8	.	.	.
COCCCNC(=O)CCCN1C(=O)c2cccnc2Sc2ccccc21	.	.	.	.	-5	.	.	.
O=C1/C(=C/c2ccc(O)c(O)c2)Oc2cc(O)ccc21	-2	.	.	13	2	.	.	.
COC(=O)Cn1c(O)c(N=NC(=O)CNC(=O)COc2cccc(C)c2)c2ccccc21	.	.	.	.	68*	25	-1.1	.
COc1ccc(C(=O)NC(=S)Nc2nc(C)cc(C)n2)cc1Br	0	.	-35	0	-9	.	.	.
CCCCOc1ccccc1C(=O)N(Cc1ccc(C)o1)C1CCS(=O)(=O)C1 (configuration not stated)	.	.	.	.	64*	97*	0.93	10
COc1ccccc1Nc1nnc(SCC(=O)Nc2nc(-c3ccc(F)cc3)cs2)s1	3	-12	4	1	68*	45	0.44	.
O=C(CSc1nc2ccccc2s1)N1N=C(c2cccs2)CC1c1ccc(F)cc1 (configuration not stated)	3	3	.	1	-10	.	.	.
